Bioassay records (PubChem)
Compounds with a hit are over-represented: about 3.9% of the library has one in this group of screens.
697 NFkB inh – inhibitors of PMA/ionomycin-induced NF-kB reporter, 697 cells, primary screen, B-cell NF-kB inhibitor project, cell-based, luminescence, uHTS; 697 B-cell NF-kB luciferase reporter, 16 h; inhibition, % at 4 µM; 0.33% of 330,000 active; in the data active means inhibition above about 35%
Gli-Sufu antag – Gli-Sufu pathway antagonists, primary screen, luciferase luminescence, Sufu-KO-LIGHT cells, uHTS | inhibition, % at 5 µM | Sufu-KO-LIGHT fibroblasts, Gli luciferase reporter luminescence | AID 588413, 2011 | 0.74% of 340,000 active;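 active means inhibition above about 55%, limit read from the data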;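 further: 0% = DMSO-treated cells and 100% = wells with medium but no cells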
CHOP UPR activ – activators of apoptotic CHOP UPR arm, primary screen, cell-based, CHO-CHOP luciferase reporter, luminescence, uHTS; UPR activation; percent of tunicamycin response over DMSO baseline; activation, % at 10 µM; 0.34% of 330,000 active; AID 449763, 2010;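 active means at 10 µM dose, activation of 40% or more, normalized to positive control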;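 further: 100% = tunicamycin at 10 µg/mL and 0% = DMSO alone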
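Assay system: CHO cells with stable CHOP pathway luciferase reporter; Buffer or medium: F12 plus 10% serum; Times: 16-18 h cell attachment, then 6 h compound exposure, 37 °C; Signal: luciferase luminescence; Read-out basis: percent activation relative to tunicamycin control; Control set: tunicamycin high control, DMSO low control.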
CHOP inhibitor – inhibitors of CHOP promoter induction, primary screen, cell-based, unfolded protein response, luciferase reporter; 3.8% of 220,000 active; inhibition, % at 10 µM; CHO-K1 CHOP-promoter luciferase, tunicamycin-induced, 15-18 h;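 active means compounds that reduced the stress-induced luciferase reporter signal by more than about 70% of percent inhibition, limit read from the data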;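 further: 0% = tunicamycin plus vehicle and 100% = wells without tunicamycin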
UPR XBP1 act – activators of adaptive XBP1 UPR arm, primary screen, cell-based, CHO-XBP1 luciferase reporter, luminescence, uHTS | 0.33% of 330,000 active | activation, % at 20 µM | IRE1-XBP1 UPR activation; percent of tunicamycin response, DMSO as zero;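 active means versus positive control, 20 µM dose yields 30% or more activation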;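 further: 100% = tunicamycin at 10 µg/mL and 0% = DMSO only wells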
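Test system: CHO-XBP1 luciferase reporter cells | Buffer or medium: Serum-containing F12 medium, 10% FBS | Schedule: 6 h compound exposure at 37 °C, 5% CO2 | Detection: Steady-Glo luciferase glow luminescence, 10 min after reagent addition | Read-out basis: Activation, % of tunicamycin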
Jurkat NFkB inh – inhibitors of induced NF-kB luciferase reporter, primary screen, TCR NF-kB activation inhibitor project, cell-based, luminescence, uHTS. 0.53% of 330,000 active. inhibition, % at 4 µM. Jurkat, PMA/ionomycin-induced NF-kB luciferase reporter; in the data active means inhibition above about 50%
The depositor's hits bear a star.

What do the screens show for `C=C(C(=O)Oc1ccccc1C(C)(C)C)c1ccccc1`?
697 NFkB inh: -1; CHOP UPR activ: 193*; UPR XBP1 act: 1; Jurkat NFkB inh: 3

What do the screens show for `CCNC(=O)N1c2ccc(OCC)cc2C(C)=CC1(C)C`?
697 NFkB inh: -17; Gli-Sufu antag: 4; CHOP UPR activ: -1; CHOP inhibitor: 17; UPR XBP1 act: -3; Jurkat NFkB inh: -1

Results for CCC(=O)Nc1ccccc1-c1nnn(CC(=O)N2c3ccccc3CC2C)n1 (centres undefined) ?
697 NFkB inh: 6; Gli-Sufu antag: 8; CHOP UPR activ: 0; CHOP inhibitor: 76*; UPR XBP1 act: -2; Jurkat NFkB inh: -2

How did COc1cc2c(cc1OC)[C@@H]1Cc3ccc(OC)c(OC)c3CN1CC2 do in these assays?
697 NFkB inh: -9; Gli-Sufu antag: 9; CHOP UPR activ: -1; UPR XBP1 act: 0; Jurkat NFkB inh: -7

What do the screens show for `Cc1ccccc1NC(=O)COC(=O)/C=C/c1cn(-c2ccccc2)nc1-c1cccnc1`?
697 NFkB inh: 12; Gli-Sufu antag: 2; CHOP UPR activ: 0; CHOP inhibitor: 35; UPR XBP1 act: -3; Jurkat NFkB inh: 4

How did N#Cc1c(-c2ccccc2)cc(-c2ccc(O)cc2)nc1N do in these assays?
697 NFkB inh: 1; Gli-Sufu antag: 4; CHOP UPR activ: 3; UPR XBP1 act: 9; Jurkat NFkB inh: -5

Results for O=C(Nc1nc(-c2ccccc2)cs1)Nc1ccc(F)cc1F ?
697 NFkB inh: -11; Gli-Sufu antag: -10; CHOP UPR activ: 5; CHOP inhibitor: 89*; UPR XBP1 act: 5; Jurkat NFkB inh: -3

How did COc1cc(NC(=O)c2cc(C3CC3)on2)c(OC)cc1Cl do in these assays?
697 NFkB inh: -1; Gli-Sufu antag: 8; CHOP UPR activ: -2; CHOP inhibitor: 84*; UPR XBP1 act: -4; Jurkat NFkB inh: -10

How did COc1ccc(N2CC(C(=O)N[C@H](C(=O)NC3CCCCC3)C(C)C)CC2=O)cc1 (some centres undefined) do in these assays?
697 NFkB inh: -5; Gli-Sufu antag: -8; CHOP UPR activ: 2; UPR XBP1 act: -5; Jurkat NFkB inh: -9

How did COc1ccc(S(=O)(=O)Nc2cccc(-c3ccc4nncn4n3)c2)c(OC)c1 do in these assays?
697 NFkB inh: -7; Gli-Sufu antag: 6; CHOP UPR activ: -2; UPR XBP1 act: 3; Jurkat NFkB inh: -9

What do the screens show for `COc1ccc(-c2cc(C3CCN(Cc4ccc([N+](=O)[O-])cc4)CC3)[nH]n2)cc1`?
697 NFkB inh: -5; Gli-Sufu antag: 36; CHOP UPR activ: -2; CHOP inhibitor: 36; UPR XBP1 act: -4; Jurkat NFkB inh: 6

What do the screens show for `O=[N+]([O-])c1cccnc1N1CCC(c2cc(-c3ccc(Cl)cc3Cl)n[nH]2)CC1`?
697 NFkB inh: 0; Gli-Sufu antag: -10; CHOP UPR activ: -1; CHOP inhibitor: 92*; UPR XBP1 act: 1; Jurkat NFkB inh: -13

Results for Cc1nc2ccccc2c(=O)n1NC(=O)c1c(F)cccc1F ?
697 NFkB inh: 5; Gli-Sufu antag: 6; CHOP UPR activ: -1; UPR XBP1 act: -4; Jurkat NFkB inh: 4

How did Cc1cccc(NC(c2ccc(C)s2)c2ccc3ccc(C)nc3c2O)n1 (centres undefined) do in these assays?
697 NFkB inh: -36; Gli-Sufu antag: 6; CHOP UPR activ: 93*; CHOP inhibitor: 24; UPR XBP1 act: 2; Jurkat NFkB inh: 15

How did O=C(CS(=O)c1ccc(C(F)(F)F)cc1[N+](=O)[O-])Oc1ccccc1 (centres undefined) do in these assays?
697 NFkB inh: -19; Gli-Sufu antag: 3; CHOP UPR activ: 16; CHOP inhibitor: 88*; UPR XBP1 act: 0; Jurkat NFkB inh: -39

How did CC(C)CCN(CCC(C)C)C(CO)(CO)CO do in these assays?
697 NFkB inh: 21; Gli-Sufu antag: 2; CHOP UPR activ: -2; CHOP inhibitor: 3; UPR XBP1 act: 0; Jurkat NFkB inh: 11

Results for Cc1nn(-c2nc(-c3ccco3)cc(C(F)(F)F)n2)c(C)c1Cl ?
697 NFkB inh: -15; Gli-Sufu antag: 12; CHOP UPR activ: -1; CHOP inhibitor: 88*; UPR XBP1 act: 0; Jurkat NFkB inh: 4

Results for CC(C)Cc1ccc(CN2CCCC(NC(=O)CSc3nncn3C)C2)cc1 (centres undefined) ?
697 NFkB inh: -15; CHOP UPR activ: -2; UPR XBP1 act: 0; Jurkat NFkB inh: 2

How did CS(=O)(=O)N(CC(=O)N1CCN(C(c2ccccc2)c2ccccc2)CC1)C1CCCCC1 do in these assays?
697 NFkB inh: 0; Gli-Sufu antag: 4; CHOP UPR activ: -1; CHOP inhibitor: 79*; UPR XBP1 act: 3; Jurkat NFkB inh: -1

How did N#CC1=C(N)SC(N)=C(C#N)C1c1ccnc2ccccc12 do in these assays?
697 NFkB inh: -8; Gli-Sufu antag: 19; CHOP UPR activ: -1; CHOP inhibitor: -4; UPR XBP1 act: 0; Jurkat NFkB inh: -16

Results for O=C1c2cccc3c(N4CCCCC4)ccc(c23)C(=O)N1c1ccc(O)cc1 ?
697 NFkB inh: -40; Gli-Sufu antag: -7; CHOP UPR activ: 1; CHOP inhibitor: 106*; UPR XBP1 act: 6; Jurkat NFkB inh: 18

Results for COc1ccc(C(=O)N[C@H](C(=O)Nc2nc3ccccc3[nH]2)C(C)C)cc1 ?
697 NFkB inh: -185; Gli-Sufu antag: 32; CHOP UPR activ: 3; CHOP inhibitor: -34; UPR XBP1 act: 19; Jurkat NFkB inh: 28

How did C=CCn1c(SCc2nc3cc(C(=O)OC)ccc3c(=O)[nH]2)nc2sc(CC)cc2c1=O do in these assays?
697 NFkB inh: -8; Gli-Sufu antag: 0; CHOP UPR activ: 0; CHOP inhibitor: 72*; UPR XBP1 act: 4; Jurkat NFkB inh: 6

Results for CC(C)CC[n+]1ccn(-c2nc3ccccc3nc2[N-]S(=O)(=O)c2ccccc2)c1 ?
697 NFkB inh: 3; Gli-Sufu antag: 21; CHOP UPR activ: -1; CHOP inhibitor: 6; UPR XBP1 act: -2; Jurkat NFkB inh: 1

What do the screens show for `COc1ccc(Nc2c3c(nc4ccccc24)CCC3)c(OC)c1`?
697 NFkB inh: -23; Gli-Sufu antag: 30; CHOP UPR activ: -1; UPR XBP1 act: 0; Jurkat NFkB inh: 43

What do the screens show for `CC(C)c1ccc(Nc2ccc(C(=O)O)cc2[N+](=O)[O-])cc1`?
697 NFkB inh: -3; Gli-Sufu antag: 6; CHOP UPR activ: 1; UPR XBP1 act: 1; Jurkat NFkB inh: -6
